The list is not random: actives were taken first. Their share in the collection is about 3%.
S1P3 ag: human S1P3 receptor agonists, primary screen, cell-based, primary and confirmation, NFAT-BLA reporter; Sphingosine 1-phosphate receptor 3 (Homo sapiens), Q99500; S1P3 NFAT-BLA reporter cells, agonism, FRET ratio; relative to 1 µM S1P, basal subtracted; activation, % at 4.5 µM; actives 0.1% (n = 60,000); AID 373, 2006;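 active means activation above the screen-wide mean plus 3 SD, cut at about 4.5% in these data, passing the limit was not always enough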
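Benchmarks: high control 1 µM S1P / System: stable CHO line with human S1P3, Gα16, NFAT-BLA reporter / Dosing: single compound concentration, 4.5 µM final / Timing: 4 h compound at 37 °C, 2 h substrate at RT / Measured by: FRET β-lactamase substrate fluorescence, excitation 405 nm, 460/535 nm emission ratio, background-subtracted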
HTR1A agonist: human 5-HT1a receptor agonists, primary screen, cell-based, CHO, Ga15 NFAT-bla reporter; CHO 5-HT1a Ga15 NFAT-bla reporter, FRET ratio; 0% basal, 100% maximal reference agonist; activation, % at 10 µM; actives 0.56% (n = 65,000); AID 567, 2006;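 active means activation above the screen-wide mean activation plus 3 SD, cut at about 19% in these data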;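 further: 0% = DMSO wells and 100% = 5-CT at EC100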
S1P1 ag pot: S1P1 agonists and agonism potentiators, primary screen, cell-based, primary and confirmation screens, CRE-bla reporter. Sphingosine 1-phosphate receptor 1 (Homo sapiens), P21453. S1P1 CRE-bla cells, forskolin, beta-lactamase FRET, potentiator mode; S1P1 agonist co-added at EC20, 2 nM; 100% = saturating reference agonist, 0% = basal. activation, % at 9.5 µM. actives 0.57% (n = 56,000). AID 449, 2006;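 active means activation above a cutoff set at the mean activation of all tested compounds plus 3 SD, cut at about 54% in these data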;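 further: forskolin at 4 µM as EC80 and the EC20 agonist is SEW2871; 100% = SEW2871 at its EC100 plus forskolin at EC80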
Target sequence (P21453 whole entry, looked up): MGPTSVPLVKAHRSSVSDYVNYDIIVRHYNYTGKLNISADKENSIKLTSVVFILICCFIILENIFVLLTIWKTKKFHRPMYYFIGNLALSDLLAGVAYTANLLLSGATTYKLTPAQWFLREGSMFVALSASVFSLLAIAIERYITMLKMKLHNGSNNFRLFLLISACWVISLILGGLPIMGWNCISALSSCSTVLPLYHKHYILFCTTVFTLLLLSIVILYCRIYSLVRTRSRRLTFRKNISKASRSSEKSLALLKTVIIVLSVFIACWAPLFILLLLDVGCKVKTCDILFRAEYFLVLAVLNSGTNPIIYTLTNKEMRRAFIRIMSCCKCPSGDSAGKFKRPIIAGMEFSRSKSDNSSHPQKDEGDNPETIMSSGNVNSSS
5-HT1A blocker: human 5-HT1a receptor antagonists, primary screen, cell-based, CHO, Ga15 NFAT-bla reporter; 5-hydroxytryptamine receptor 1A (Homo sapiens), P08908; CHO 5-HT1a Ga15 NFAT-bla reporter, antagonist mode; inhibition, % at 10 µM; actives 0.68% (n = 62,000);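 active means inhibition above the mean of all tested compounds plus 3 SD, cut at about 43% in these data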;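 further: receptor stimulated by 5-CT agonist at 100 nM near EC80; beta-lactamase reporter measured by ratiometric fluorescence of a cleavable substrate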
HTR1E agonist: 5-HT1E receptor agonists, primary screen, cell-based, HTS; 5-hydroxytryptamine receptor 1E (Homo sapiens), P28566; CHO 5-HT1E Ga15 NFAT-bla reporter, FRET; 0% DMSO wells, 100% control agonist wells; activation, % at 6 µM; actives 0.69% (n = 65,000);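 active means activation above a set limit, the screen-wide mean activation plus 3 SD, cut at about 8.5% in these data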;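 further: 100% = positive control agonist at 1 µM giving full maximal response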
5HT1E antag: 5-HT1E receptor antagonists, primary screen, cell-based, HTS. CHO 5-HT1E Ga15 NFAT-bla reporter, FRET, antagonist. 5-hydroxytryptamine receptor 1E (Homo sapiens), P28566. AID 571, 2007. actives 0.99% (n = 65,000). inhibition, % at 6 µM;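 active means inhibition above a set limit, the mean inhibition across every tested compound plus 3 SD, cut at about 29% in these data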;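 further: signal is the 460 over 535 nm emission ratio of beta-lactamase substrate; 0% = agonist plus DMSO wells and 100% = wells without agonist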
Starred values were filed as active, the others as inactive; nt = no result shown.

SMILES	S1P3 ag	HTR1A agonist	S1P1 ag pot	5-HT1A blocker	HTR1E agonist	5HT1E antag
CC1CCCCC1NS(=O)(=O)c1ccc(S(=O)(=O)NCc2ccncc2)cc1 (centres undefined)	-1	2	48	10	0	18
O=C(Nc1ccc(O)cc1)c1cc2n(n1)C(C(F)(F)F)CC(c1ccco1)N2 (centres undefined)	0	-1	100*	3	0	1
COc1cc2c(cc1OC)C1=C(C#N)CC/C(=N\S(=O)(=O)c3ccccc3)N1CC2	2	3	-34	5	1	66*
COc1ccc(CCn2c(C)cc3c(c2=O)C(c2ccc4c(c2)OCO4)C(C#N)=C(N)O3)cc1OC (centres undefined)	-4	3	-10	nt	0	15
Cc1cccn2c(=O)c(C=NCc3ccco3)c(Nc3ccc(Cl)cc3)nc12	-2	-3	-18	23	0	5
CCCn1c(NCc2ccco2)nc2ccccc21	1	-3	-8	4	0	-8
O=C(Nc1ccc(N2CCCC2)c(Cl)c1)c1ccc(Br)o1	-1	2	97*	-8	0	-5
Cc1cccc(C)c1OCC(O)Cn1ccnc1C (centres undefined)	-2	1	4	4	-1	5
COc1ccc(-c2nn(C)c(=O)c3ccccc23)cc1NC(=O)Cn1nc(C)c2ccccc2c1=O	0	0	11	16	1	38*
CC1CCOC2(O1)C(=O)N(CN1CCN(c3ccccc3F)CC1)c1ccccc12 (centres undefined)	0	2	-3	-6	14*	-8
Cc1sc(NC(=O)c2ccco2)c(C(c2cccnc2)N2CCN(c3ccc(F)cc3)CC2)c1C (centres undefined)	0	2	-27	0	4	-18
O=C(NCN1CCN(c2ccccc2F)CC1)c1ccccc1	0	-2	-1	15	10*	-2
CCc1c(C)nc(N)n2c(SCC(=O)N3CCCC(C)C3)nnc12 (centres undefined)	1	-2	-5	-18	-1	1
CCCCNC(=O)Nc1ccnn1C1CCCCC1	nt	0	nt	-7	0	3
Brc1ccccc1C1=Nn2c(nnc2-c2ccccc2)SC1	0	-2	6	33	-1	33*
CCOC(=O)c1c(NC(=O)CSc2nc3cccnc3n2C)sc(C(C)=O)c1C	0	0	-30	17	2	43*
CCC(c1nnnn1Cc1ccc(F)cc1)N1CCN(C2CCCCC2)CC1 (centres undefined)	-1	-2	-31	47*	1	-2
O=C(OC1CCOC1=O)c1cncc(Br)c1 (centres undefined)	-1	-3	3	-15	43*	1
CC1(C)Cc2c(c(N3CCOCC3)nc3snc(N)c23)CO1	-3	359*	14	nt	1	11
CC(=O)NCCN=Cc1sc2ccccc2c1O	nt	49*	nt	-1	0	-3
O=c1n(CCCN2CCN(c3cccc(Cl)c3)CC2)nc2ccccn12	-2	5	14	nt	9.5*	3
COCCCNC(=O)c1c(N)n(/N=C/c2cccs2)c2nc3ccccc3nc12	3	86*	-123	nt	26*	-31
CN(C)CCCNc1oc(-c2cccc(Cl)c2)nc1C#N	0	0	-2	4	0	3
COc1cccc(NC(=O)CN2C(=O)COc3ccc(Cl)cc32)c1	0	-7	-21	17	0	7
O=C(NC1CCCC1)C(c1ccsc1)N(Cc1ccco1)C(=O)Cc1cccs1 (centres undefined)	0	-1	3	58*	0	6
SMILES	S1P3 ag	HTR1A agonist	S1P1 ag pot	5-HT1A blocker	HTR1E agonist	5HT1E antag
O=C(NCc1ccco1)Nc1ccc2nsnc2c1	-1	-2	-20	59*	-1	14
O=C(NCc1ccco1)C(C(=O)c1ccc(F)cc1)n1ccccc1=O (centres undefined)	0	-2	15	12	0	-3
COc1cccc(OCC(O)CN2CCOCC2)c1 (centres undefined)	0	0	-23	-12	1	-12
Cc1ccc(-n2ncc3c(N4CCCC(C)C4)ncnc32)c(C)c1 (centres undefined)	-1	0	73*	-11	0	-14
Cc1ccc2c(c1)c1c(n2CC(O)Cn2c(C)nc3ccccc32)/C(=N\O)CCC1 (centres undefined)	0	-4	-43	28	0	-25
COc1ccccc1-c1nnc2sc(-c3cnccn3)nn12	-1	-2	-7	1	0	-9
O=c1cc(NCc2ccco2)[nH]c(=O)n1-c1ccc(Br)cc1	nt	-2	nt	1	1	0
COc1ccccc1-c1nnc2n1N=C(c1ccc(O)c(O)c1)CS2	-5	0	0	nt	-1	66*
Fc1ccc(Cn2nnnc2CN2CCN(C3CCCC3)CC2)cc1	0	-1	-16	4	-1	-7
N#Cc1c(-c2ccccc2)cc(C2CC2)nc1N	0	5	-31	25	0	33*
CCOc1ccccc1-c1nnc(SCC(=O)NC2CC3CCC2C3)n1CC (centres undefined)	-1	-5	-12	2	11*	-1
CCOC(=O)N1CCC(Nc2c(NCCCN(C)Cc3ccccc3)c(=O)c2=O)CC1	0	-2	-15	-8	0	-8
CC1c2nc3ccccc3n2C(CC(=O)NCc2ccccn2)C(=O)N1Cc1ccccc1 (centres undefined)	0	-4	4	4	0	4
Cc1nn(-c2ccccn2)c2c1C(c1ccsc1)C1=C(CCCC1=O)N2 (centres undefined)	0	2	-50	-6	0	35*
COc1ccc(-c2cc3nc(C)c(CCC(=O)N4CCCCC4)c(C)n3n2)c(OC)c1	0	-4	5	-6	-1	-11
COc1ccccc1-c1nnc(Nc2nc3c(OC)cccc3s2)o1	-1	-5	-28	51*	1	53*
CC(NC(=O)C1CCCCC1)C(c1cccs1)N1CCN(C)CC1 (centres undefined)	0	-2	4	0	-1	7
OC(COc1ccccc1Cl)CN1CCN(CC(O)COc2ccccc2Cl)CC1 (centres undefined)	-1	5	-17	58*	0	8
CC(=O)c1cc2c(cc1NC(=O)c1cc(C)nn1-c1ccccc1)OCO2	-1	24*	-6	17	1	9
CCOC(=O)C(C(=O)OCC)c1cc(Br)c2noc3c2c1C(=O)c1ccccc1-3	nt	-4	nt	48*	0	32*

Bioassay records deposited in PubChem by The Scripps Research Institute Molecular Screening Center.
